Assay results taken from ChEMBL document CHEMBL1154620, “Total synthesis and antiproliferative activity screening of (+/-)-aplicyanins A, B and E and related analogues” (2009).
Calls of active or inactive are those of the source. The rule behind the calls is not given here.

Tests used:
Type in all cases: functional
MDA-MB-231 = assay: Cytotoxicity against human MDA-MB-231 cells after 72 hrs by SRB assay
Procedure, shortened: (§1)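 Cells seeded at 5 × 10³/well and grown 24 h; one plate per line fixed at this point as T_z reference. Exposure to vehicle or compound for a further 72 h. Wash in PBS, fix 15 min in 1% glutaraldehyde, stain 30 min at rt with 0.4% SRB, rinse in 1% acetic acid, extract into 10 mM trizma base, read A490. NCI algorithm; GI50 interpolated from dose curves.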

HT-29 = assay: Cytotoxicity against human HT-29 cells after 72 hrs by SRB assay; procedure, shortened: as §1
A549 = assay: Cytotoxicity against human A549 cells after 72 hrs by SRB assay; procedure, shortened: as §1

Structure (SMILES) | GI50 (MDA-MB-231; MDA-MB-231, 72 h) [µM] | GI50 (HT-29; HT-29, 72 h) [µM] | GI50 (A549; A549, 72 h) [µM] | GI50 (MDA-MB-231) | GI50 (HT-29) | GI50 (A549)
Cn1cc(C2CCN=C(N)N2)c2ccc(Br)cc21 (racemic) | 8.79 | 4.56 | 9.11 |  |  | 
COn1cc(C2CC(=O)N=C(N)N2)c2ccccc21 (racemic) |  |  |  | inactive | inactive | inactive
CC(=O)/N=C1\NCCC(c2c[nH]c3cc(Br)ccc23)N1 (racemic) | 5.67 | 2.12 | 6.86 |  |  | 
Cn1cc(C2CCN=C(N)N2)c2ccccc21 (racemic) | 1.71 | 4.29 | 2.67 |  |  | 
Cn1cc(C2CC(=O)N=C(N)N2)c2ccccc21 (racemic) |  |  |  | inactive | inactive | inactive
Cn1cc(C2CCN=C(N)N2)c2cc(Br)ccc21 (racemic) | 25.7 | 13.7 |  |  |  | inactive
NC1=NCCC(c2c[nH]c3ccc(Br)cc23)N1 (racemic) [APLICYANIN A] | 0.27 | 0.11 | 0.27 |  |  | 
Cn1cc(C2CC(=O)N=C(N)N2)c2ccc(Br)cc21 (racemic) | 2.86 |  |  |  | inactive | inactive
CC(=O)/N=C1\NCCC(c2cn(C)c3ccc(Br)cc23)N1 (racemic) | 0.94 | 0.31 | 0.43 |  |  | 
COn1cc(C2CCN=C(N)N2)c2ccccc21 (racemic) |  |  |  | inactive | inactive | inactive
NC1=NC(=O)CC(c2c[nH]c3cc(Br)ccc23)N1 (racemic) |  |  |  | inactive | inactive | inactive
NC1=NC(=O)CC(c2c[nH]c3ccc(Br)cc23)N1 (racemic) |  |  |  | inactive | inactive | inactive
CC(=O)/N=C1\NCCC(c2cn(C)c3ccccc23)N1 (racemic) | 14.4 | 7.4 | 10.7 |  |  | 
CC(=O)/N=C1\NCCC(c2cn(C)c3cc(Br)ccc23)N1 (racemic) | 8.02 | 4.3 | 6.3 |  |  | 
CC(=O)/N=C1\NCCC(c2c[nH]c3ccc(Br)cc23)N1 (racemic) [APLICYANIN B] | 0.98 | 0.33 | 0.51 |  |  | 
Cn1cc(C2CC(=O)N=C(N)N2)c2cc(Br)ccc21 (racemic) |  |  |  | inactive | inactive | inactive
COn1cc(C2CC(=O)N=C(N)N2)c2cc(Br)c(Br)cc21 (racemic) |  |  |  | inactive | inactive | inactive
COn1cc(C2CCN=C(N)N2)c2cc(Br)c(Br)cc21 (racemic) [APLICYANIN E] | 10.9 |  |  |  | inactive | inactive
NC1=NCCC(c2c[nH]c3cc(Br)ccc23)N1 (racemic) | 19.1 | 21.1 |  |  |  | inactive
NC1=NCCC(c2c[nH]c3cc(Br)c(Br)cc23)N1 (racemic) |  |  |  | inactive | inactive | inactive
